According to ChEMBL document CHEMBL1144173, “1-Benzylbenzimidazoles: the discovery of a novel series of bradykinin B(1) receptor antagonists” (Bioorg Med Chem Lett, 2008):
Values after ≈ are worked out from the molar mass of the structure shown.

What was measured:
B1 bradykinin receptor [1] = biological target: T1, B1 bradykinin receptor (Homo sapiens, UniProt P46663); assay: Inhibition of human bradykinin B1 receptor
T1 sequence (P46663 whole entry): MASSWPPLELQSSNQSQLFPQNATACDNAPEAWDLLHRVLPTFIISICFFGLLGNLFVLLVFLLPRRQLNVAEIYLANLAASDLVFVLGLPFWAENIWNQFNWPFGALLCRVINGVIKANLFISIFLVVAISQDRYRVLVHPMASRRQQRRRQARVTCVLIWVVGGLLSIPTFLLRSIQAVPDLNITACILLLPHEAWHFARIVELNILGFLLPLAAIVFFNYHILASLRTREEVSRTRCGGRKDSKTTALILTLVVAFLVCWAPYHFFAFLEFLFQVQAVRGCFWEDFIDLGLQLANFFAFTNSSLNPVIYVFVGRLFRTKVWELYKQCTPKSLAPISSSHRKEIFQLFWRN

B1 bradykinin receptor [2] = biological target: T2, B1 bradykinin receptor (Macaca fascicularis, UniProt Q3BCU0); assay: Antagonist activity at Cynomolgus monkey bradykinin B1 receptor expressed in CHO cells assessed as calcium transient by FLIPR assay; type: functional, cell-based
T2 sequence (Q3BCU0 whole entry): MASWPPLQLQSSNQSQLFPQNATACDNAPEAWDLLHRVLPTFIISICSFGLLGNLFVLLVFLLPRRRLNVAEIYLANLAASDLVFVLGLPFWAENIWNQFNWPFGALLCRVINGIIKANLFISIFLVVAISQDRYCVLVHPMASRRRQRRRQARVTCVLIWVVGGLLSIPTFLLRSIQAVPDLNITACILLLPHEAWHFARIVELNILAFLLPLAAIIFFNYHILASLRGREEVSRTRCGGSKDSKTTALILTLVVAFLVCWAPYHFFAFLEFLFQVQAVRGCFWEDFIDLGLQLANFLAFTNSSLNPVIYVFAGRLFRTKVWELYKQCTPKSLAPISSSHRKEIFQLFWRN

B1 bradykinin receptor [3] = biological target: T3, B1 bradykinin receptor (Rattus norvegicus, UniProt P97583); assay: Antagonist activity at rat bradykinin B1 receptor; type: functional
T3 sequence (P97583 whole entry): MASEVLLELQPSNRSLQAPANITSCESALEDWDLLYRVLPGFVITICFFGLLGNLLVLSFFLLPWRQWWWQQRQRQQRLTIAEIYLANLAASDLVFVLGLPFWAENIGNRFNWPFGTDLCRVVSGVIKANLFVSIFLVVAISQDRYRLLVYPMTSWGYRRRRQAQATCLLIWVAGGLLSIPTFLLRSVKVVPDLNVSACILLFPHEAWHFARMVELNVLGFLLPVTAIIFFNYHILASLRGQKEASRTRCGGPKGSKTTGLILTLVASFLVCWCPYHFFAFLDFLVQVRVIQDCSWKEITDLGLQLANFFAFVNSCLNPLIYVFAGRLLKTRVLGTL
Method in brief: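 Rat B1 receptor tested in the same way as the cynomolgus assay: FLIPR Ca2+ transients with inhibition of DAKD-induced fluorescence measured across multiple compound concentrations to derive functional IC50.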

MDCK [4] = assay: Ratio of permeability from basolateral to apical over apical to basolateral side of MDCK cells expressing MDR1; type: ADME, cell-based, Canis lupus familiaris; conditions: dog
Method in brief: (§1)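 MDR1-transfected MDCK cell monolayer. Apparent permeability (Papp) measured in the apical-to-basolateral and basolateral-to-apical directions. The A-to-B Papp is reported as passive permeability, and the efflux ratio is Papp(B→A)/Papp(A→B).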

MDR1 = assay: Passive permeability from apical to basolateral side of MDCK cells expressing MDR1; type: ADME, cell-based, Canis lupus familiaris; conditions: dog; method in brief: as §1
[5] = Aqueous solubility at pH 7.4; type: physicochemical
Liver microsomes = assay: Metabolic stability in rat liver microsomes at 1 uM after 10 mins by LC-MS analysis in presence of NADPH; type: ADME, Microsome
Method in brief: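 Pooled male rat liver microsomes at 0.5 mg/ml with compound at 1 µM, 37 °C. Reaction started with NADPH, and aliquots taken at 0 and 10 min. Percent parent remaining is the 10-min/0-min signal ratio, corrected by internal standard recovery.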

[6] = Oral bioavailability in rat at 10 mg/kg; type: ADME, organism-based; conditions: in vivo
MDCK [7] = assay: Ratio of permeability from basolateral to apical over apical to basolateral side of MDCK cells expressing MDR1 in presence of cyclosporine; type: ADME, cell-based, Canis lupus familiaris; conditions: dog
Method in brief: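 MDR1-transfected MDCK monolayer run with 25 µM cyclosporine as P-gp inhibitor. Efflux ratio is Papp basolateral-to-apical divided by Papp apical-to-basolateral.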

| SMILES | IC50 (B1 bradykinin receptor [2]) [nM] | further results |
| --- | --- | --- |
| Cc1c(C(=O)NCCC2CCN(C3CCN(C)CC3)CC2)n[nH]c1NC(=O)c1ccccc1Cl | – | IC50 (B1 bradykinin receptor [1]): 1.8 nM |
| CN1CCC(N2CCN(C(=O)[C@H]3CCCN3C(=O)c3nc4ccccc4n3Cc3ccccc3)CC2)CC1 | 3220 | – |
| O=C(NCC(=O)N1CCN(c2ccncc2)CC1)c1nc2ccccc2n1Cc1ccccc1 | 310 | IC50 (B1 bradykinin receptor [3]): 417 nM |
| O=C(NCCC(=O)N1CCC2(CCOCC2)CC1)c1nc2ccccc2n1Cc1ccccc1 | 1990 | – |
| CN(Cc1ccc(-c2cc[nH]n2)cc1)C(=O)CNC(=O)c1nc2ccccc2n1Cc1ccccc1 | 2130 | – |
| Cc1nc(-c2ccc(CN(C)C(=O)CNC(=O)c3nc4ccccc4n3Cc3ccccc3)cc2)no1 | 718 | – |
| CN(Cc1ccc(-c2nnn[nH]2)cc1)C(=O)CNC(=O)c1nc2ccccc2n1Cc1ccccc1 | > 5000 | – |
| CN1CCC(N2CCN(C(=O)C3CCN(C(=O)c4nc5ccccc5n4Cc4ccccc4)CC3)CC2)CC1 | 4020 | – |
| CN(Cc1ccc(C2=NCCN2)cc1)C(=O)CCNC(=O)c1nc2ccccc2n1Cc1ccccc1 | 54 | – |
| CN(Cc1ccc(-c2ncccn2)cc1)C(=O)CNC(=O)c1nc2ccccc2n1Cc1ccccc1 | 330 | – |
| CN(Cc1ccc(-c2ccccn2)cc1)C(=O)CNC(=O)c1nc2ccccc2n1Cc1ccccc1 | 407 | – |
| CCN(CC(=O)N(C)Cc1ccc(C2=NCCN2)cc1)C(=O)c1nc2ccccc2n1Cc1ccccc1 | 6 | IC50 (B1 bradykinin receptor [3]): 345 nM |
| CN(C)C(=O)c1ccc(CN(C)C(=O)CNC(=O)c2nc3ccccc3n2Cc2ccccc2)cc1 | > 5000 | – |
| CN(Cc1ccc(C#N)cc1)C(=O)CNC(=O)c1nc2ccccc2n1Cc1ccccc1 | > 5000 | Ratio (MDCK [4]): 3; Papp A→B (MDR1): 7 ×10⁻⁶ cm/s |
| CN1CCC(N2CCN(C(=O)[C@@H]3CCCN3C(=O)c3nc4ccccc4n3Cc3ccccc3)CC2)CC1 | 884 | – |
| CCN(CC(=O)N1CCN(C2CCN(C)CC2)CC1)Cc1nc2ccccc2n1Cc1ccccc1 | > 5000 | – |
| CCCN(CC(=O)N1CCN(C2CCN(C)CC2)CC1)C(=O)c1nc2ccccc2n1Cc1ccccc1 | 18 | IC50 (B1 bradykinin receptor [3]): 23 nM |
| CN(Cc1ccc(C(N)=O)cc1)C(=O)CNC(=O)c1nc2ccccc2n1Cc1ccccc1 | > 5000 | – |
| CCCN1C(=O)C(NC(=O)Nc2ccc(N3CCN(c4ccncc4)CC3)cc2)N=C(CCc2ccccc2)c2ccccc21 (stereo not given) | – | Ki (B1 bradykinin receptor [3]): 0.92 nM; bioavailability [6]: < 4%; Ki (B1 bradykinin receptor [1]): 0.59 nM |
| CN(Cc1ccc(C2=NCCN2)cc1)C(=O)c1nc2ccccc2n1Cc1ccccc1 | 1020 | – |
| CN(Cc1ccc(-c2nccs2)cc1)C(=O)CNC(=O)c1nc2ccccc2n1Cc1ccccc1 | 1170 | – |

Continued, in another order:

| IC50 (B1 bradykinin receptor [2]) [nM] | SMILES | further results |
| --- | --- | --- |
| > 5000 | O=C1NCC2(CCN(C(=O)CCNC(=O)c3nc4ccccc4n3Cc3ccccc3)CC2)O1 | – |
| 4070 | O=C([C@H]1CCCN1C(=O)c1nc2ccccc2n1Cc1ccccc1)N1CCN(c2ccncc2)CC1 | – |
| > 5000 | CN1CCC(N2CCN(C(=O)c3nc4ccccc4n3Cc3ccccc3)CC2)CC1 | – |
| > 5000 | O=C([C@@H]1CCCN1C(=O)c1nc2ccccc2n1Cc1ccccc1)N1CCN(c2ccncc2)CC1 | – |
| 14 | CN(Cc1ccc(C2=NCCN2C)cc1)C(=O)CNC(=O)c1nc2ccccc2n1Cc1ccccc1 | – |
| > 5000 | O=C(c1nc2ccccc2n1Cc1ccccc1)N1CCN(c2ccncc2)CC1 | – |
| > 5000 | CCC(NC(=O)c1nc2ccccc2n1Cc1ccccc1)C(=O)N1CCN(c2ccncc2)CC1 (stereo not given) | – |
| 1300 | CCC(NC(=O)c1nc2ccccc2n1Cc1ccccc1)C(=O)N1CCN(C2CCN(C)CC2)CC1 (stereo not given) | – |
| > 5000 | CN1CCC2(CC1)CCN(C(=O)CCNC(=O)c1nc3ccccc3n1Cc1ccccc1)CC2 | – |
| 601 | CN1CCC(N2CCN(C(=O)CCNC(=O)c3nc4ccccc4n3Cc3ccccc3)CC2)CC1 | – |
| 744 | O=C(CCNC(=O)c1nc2ccccc2n1Cc1ccccc1)Nc1ccc2nc[nH]c2c1 | – |
| 962 | O=C(NCCC(=O)N1CCN(c2ccncc2)CC1)c1nc2ccccc2n1Cc1ccccc1 | – |
| 2910 | CN1CCC2(CCN(C(=O)CCNC(=O)c3nc4ccccc4n3Cc3ccccc3)CC2)C1 | – |
| 16 | CCN(CC(=O)N1CCN(C2CCN(C)CC2)CC1)C(=O)c1nc2ccccc2n1Cc1ccccc1 | IC50 (B1 bradykinin receptor [3]): 15 nM; Ratio (MDCK [4]): 55; Papp A→B (MDR1): 0.6 ×10⁻⁶ cm/s; solubility [5]: 120 µg/mL (≈ 239 µM); Stability (Liver microsomes): Stable; bioavailability [6]: < 5% |
| 626 | CN(Cc1ccc(-n2ccnc2)cc1)C(=O)CNC(=O)c1nc2ccccc2n1Cc1ccccc1 | – |
| 188 | CN(Cc1ccc(C2=NCCN2)cc1)C(=O)C1CCN(C(=O)c2nc3ccccc3n2Cc2ccccc2)CC1 | – |
| 2310 | O=C(c1nc2ccccc2n1Cc1ccccc1)N1CCC(C(=O)N2CCN(c3ccncc3)CC2)CC1 | – |
| 1180 | CN(CC(=O)N1CCN(c2ccncc2)CC1)C(=O)c1nc2ccccc2n1Cc1ccccc1 | – |
| 278 | CCN(CC(=O)N1CCN(c2ccncc2)CC1)C(=O)c1nc2ccccc2n1Cc1ccccc1 | – |
| > 5000 | CCN(CC(=O)N1CCN(c2ccncc2)CC1)Cc1nc2ccccc2n1Cc1ccccc1 | – |
| 686 | CN1CCC(N2CCN(C(=O)CNC(=O)c3nc4ccccc4n3Cc3ccccc3)CC2)CC1 | – |
| 2 | O=C(CCNC(=O)c1nc2ccccc2n1Cc1ccccc1)Nc1ccc(C2=NCCN2)nc1 | IC50 (B1 bradykinin receptor [3]): 0.8 nM; Ratio (MDCK [4]): 42 |
| 465 | CC(C)N(CC(=O)N1CCN(C2CCN(C)CC2)CC1)C(=O)c1nc2ccccc2n1Cc1ccccc1 | – |
| 524 | O=C(CCNC(=O)c1nc2ccccc2n1Cc1ccccc1)Nc1ccc2cn[nH]c2c1 | – |
| 196 | CN(Cc1ccc(CN2CCCCC2)cc1)C(=O)CNC(=O)c1nc2ccccc2n1Cc1ccccc1 | – |
| 5 | CN(Cc1ccc(C2=NCCN2)cc1)C(=O)CNC(=O)c1nc2ccccc2n1Cc1ccccc1 | IC50 (B1 bradykinin receptor [3]): 155 nM; Ratio (MDCK [4]): 23; Papp A→B (MDR1): 1 ×10⁻⁶ cm/s; Ratio (MDCK [7]): 1.5 |
| 355 | CCCN(CC(=O)N1CCN(c2ccncc2)CC1)C(=O)c1nc2ccccc2n1Cc1ccccc1 | IC50 (B1 bradykinin receptor [3]): 396 nM |
| 268 | CN1CCC(N2CCN(C(=O)CN(C)C(=O)c3nc4ccccc4n3Cc3ccccc3)CC2)CC1 | – |
| > 5000 | CC(C)N(CC(=O)N1CCN(c2ccncc2)CC1)C(=O)c1nc2ccccc2n1Cc1ccccc1 | – |
